In series [1] the test system is Mus musculus. In words: Anti-hyperuricemic activity in potassium oxonate-induced hyperuricemic Kun-Ming mouse assessed as serum uric acid level at 10 mg/kg/day, ig for 7 days and measured 1 hr post last dose (reference value: 5.89 +/- 0.36 mg/dl). Format: functional.
Series [2] is described as follows: Antioxidant activity assessed as ABTS free radical scavenging activity by measuring trolox equivalents after 6 mins. Type of series: functional. An outline of the steps: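 ABTS radical scavenging, expressed as trolox equivalent: (mmol trolox)/(mmol tested compound).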
Series [3] has as its system Mus musculus. In words: Toxicity in Kun-Ming mouse assessed as effect on water consumption at 5000 mg/kg, ig measured continuously for first 4 hrs and intermittently for next 24 hrs. Format: organism-based. To be noted: in vivo, po. An outline of the steps: (§1)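 Mice received a single 5,000 mg/kg dose. They were watched continuously for the first 4 h and intermittently over the next 24 h for abnormal behaviour and mortality. Water intake, food intake and body weight were tracked over the experimental period. The protocol was adapted from an earlier reported acute toxicity study.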

Series [4] relates to Mus musculus. Briefly: Toxicity in Kun-Ming mouse assessed as induction of mortality at 5000 mg/kg, ig measured continuously for first 4 hrs and intermittently for next 24 hrs. Format: organism-based. To be noted: in vivo, po. The gist of the method: as §1
The subject of series [5] is Mus musculus. In words: Anti-hyperuricemic activity in potassium oxonate-induced hyperuricemic Kun-Ming mouse assessed as xanthine oxidase activity per gram of protein at 50 mg/kg/day, ig for 7 days and measured 1 hr post last dose (reference value: 81.5 +/- 1.4 U/g protein). Format: functional.
For series [6], the system named is Mus musculus. In words: Anti-hyperuricemic activity in potassium oxonate-induced hyperuricemic Kun-Ming mouse assessed as serum uric acid level at 50 mg/kg/day, ig for 7 days and measured 1 hr post last dose (reference value: 5.89 +/- 0.36 mg/dl). Type of series: functional.
The nature of series [7]: Antioxidant activity assessed as DPPH free radical scavenging activity incubated for 30 mins. Type of series: functional. A general note: The DPPH test is a chemical assay of radical scavenging.
In series [8] the test system is Mus musculus. In words: Toxicity in Kun-Ming mouse assessed as induction of body weight reduction at 5000 mg/kg, ig measured continuously for first 4 hrs and intermittently for next 24 hrs. The following applies: in vivo, po. Type of series: organism-based. The gist of the method: as §1
Series [9] concerns Mus musculus. In words: Anti-hyperuricemic activity in potassium oxonate-induced hyperuricemic Kun-Ming mouse assessed as xanthine oxidase activity per gram of protein at 10 mg/kg/day, ig for 7 days and measured 1 hr post last dose (reference value: 81.5 +/- 1.4 U/g protein). Format: functional.
Series [10] relates to Mus musculus. In words: Toxicity in Kun-Ming mouse assessed as effect on food consumption at 5000 mg/kg, ig measured continuously for first 4 hrs and intermittently for next 24 hrs. To be noted: in vivo, po. Type of series: organism-based. The gist of the method:
as §1

The target of series [11] is T1, Xanthine dehydrogenase/oxidase (Bos taurus, UniProt P80457). In words: Inhibition of bovine milk xanthine oxidase pre-incubated for 30 mins followed by xanthine addition and measured every 30 secs for 5 mins by spectrophotometry.
Series [12] is described as follows: Antioxidant activity assessed as DPPH free radical scavenging activity incubated for 30 mins at 2000 uM. Format: functional. An outline of the steps: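 DPPH radical scavenging, given as percent inhibitory rate with test compound at 2000 µM.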
Series [13] addresses T1, Xanthine dehydrogenase/oxidase. In words: Inhibition of bovine milk xanthine oxidase at 1000 uM pre-incubated for 30 mins followed by xanthine addition and measured every 30 secs for 5 mins by spectrophotometry. To be noted: cattle. An outline of the steps: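 XO inhibition tested up to 1000 µM, the highest concentration tested; compounds precipitate above this. IC50 values from three experiments, reported as mean ± SEM.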

Series [14] has the same target. Briefly: Mixed type inhibition of bovine milk xanthine oxidase pre-incubated for 30 mins followed by xanthine addition and measured every 30 secs for 5 mins by spectrophotometry based L-B plot analysis. The following applies: cattle. The gist of the method: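 Inhibition type from Michaelis–Menten kinetics. Initial XO velocity measured at increasing xanthine concentrations with inhibitor at 0, 25, 50 and 100 µM. Activity read as change in absorbance at 295 nm per unit time; mode assigned from overlaid Lineweaver–Burk reciprocal plots.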

Series [15] relates to Mus musculus. In words: Anti-hyperuricemic activity in potassium oxonate-induced hyperuricemic Kun-Ming mouse assessed as reduction in serum uric acid level at 10 and 50 mg/kg/day, ig for 7 days and measured 1 hr post last dose. Type of series: functional, organism-based.

T1 sequence (P80457 whole entry): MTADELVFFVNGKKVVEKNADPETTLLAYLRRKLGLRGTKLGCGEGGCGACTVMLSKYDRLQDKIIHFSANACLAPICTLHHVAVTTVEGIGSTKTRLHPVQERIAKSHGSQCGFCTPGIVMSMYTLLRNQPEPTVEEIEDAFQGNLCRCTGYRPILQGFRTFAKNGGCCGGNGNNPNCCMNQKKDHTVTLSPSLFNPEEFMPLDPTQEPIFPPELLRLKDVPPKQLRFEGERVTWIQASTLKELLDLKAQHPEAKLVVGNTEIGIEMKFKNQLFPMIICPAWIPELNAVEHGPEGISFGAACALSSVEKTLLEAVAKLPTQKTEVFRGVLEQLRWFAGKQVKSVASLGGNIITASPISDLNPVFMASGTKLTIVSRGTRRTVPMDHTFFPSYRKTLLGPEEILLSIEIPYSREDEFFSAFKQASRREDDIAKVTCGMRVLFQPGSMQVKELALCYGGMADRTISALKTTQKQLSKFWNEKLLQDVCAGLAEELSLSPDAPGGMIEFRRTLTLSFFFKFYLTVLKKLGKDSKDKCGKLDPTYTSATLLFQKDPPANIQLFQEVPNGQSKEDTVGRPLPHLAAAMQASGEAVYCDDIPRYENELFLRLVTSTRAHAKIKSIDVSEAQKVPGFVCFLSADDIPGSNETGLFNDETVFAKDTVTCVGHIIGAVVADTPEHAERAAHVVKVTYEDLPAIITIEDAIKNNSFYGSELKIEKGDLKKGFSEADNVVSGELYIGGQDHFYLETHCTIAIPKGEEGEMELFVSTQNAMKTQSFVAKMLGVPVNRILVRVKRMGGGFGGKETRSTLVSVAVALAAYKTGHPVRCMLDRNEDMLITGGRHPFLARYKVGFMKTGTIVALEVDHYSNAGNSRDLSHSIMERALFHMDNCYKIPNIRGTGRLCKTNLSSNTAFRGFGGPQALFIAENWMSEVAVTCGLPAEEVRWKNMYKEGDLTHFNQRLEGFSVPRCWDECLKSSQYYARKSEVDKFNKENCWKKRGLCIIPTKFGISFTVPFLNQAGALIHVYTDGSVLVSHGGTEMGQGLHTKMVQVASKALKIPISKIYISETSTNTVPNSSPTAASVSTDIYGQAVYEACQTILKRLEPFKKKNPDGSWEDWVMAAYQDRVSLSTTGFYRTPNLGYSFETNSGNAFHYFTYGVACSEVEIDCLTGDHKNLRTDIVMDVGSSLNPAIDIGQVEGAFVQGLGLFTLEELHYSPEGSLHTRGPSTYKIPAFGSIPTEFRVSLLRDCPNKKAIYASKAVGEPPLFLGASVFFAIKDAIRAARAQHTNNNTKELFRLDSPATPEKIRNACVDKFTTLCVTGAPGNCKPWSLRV

For orientation: IC50 means the concentration needed to halve the response being measured. As to `O=C(/C=C/c1ccc(O)cc1)c1ccc(O)cc1O` [ISOLIQUIRITIGENIN], the Activity is 5.14 mg/dL in series [1]; “Non-Toxic” in [3]; “Non-Toxic” in series [4]; 62 U/g protein in series [5]; 4.45 mg/dL in [6]; “Non-Toxic” in series [8]. The results for the Activity in [9] and in series [10] were 70.5 U/g protein and “Non-Toxic”, respectively. In [2], the Activity (mmolequiv/mmol) is 0.51. Also, the concentration for half-maximal inhibition (IC50) in series [7] was 287 µM; in series [11], 47.3 µM.

One may read the inhibition as the relative decrease from the control value, in per cent. Regarding `O=C(/C=C/c1ccc(O)cc1)c1ccc(O)cc1` [4,4'-DIHYDROXYCHALCONE], the Activity (mmolequiv/mmol) in series [2] was found to be 0.43. Moreover, the inhibition in series [12] is 35.9%. The same molecule registered a half-inhibitory concentration (IC50) in series [11] of 117 µM.

With `O=C(/C=C/c1ccc(O)cc1O)c1ccccc1`, the Activity (mmolequiv/mmol) in series [2] was under 0.1. In addition, the inhibition in [12] came out at 10.8%. Besides, in series [13], the “inhibition (INH)” value is recorded as “Not Active”.

As for `O=C(/C=C/c1ccccc1O)c1ccc(O)cc1O`, the Activity was 5.21 mg/dL in series [1]; “Non-Toxic” in [3]; “Dose-dependent effect” in [15]; “Non-Toxic” in series [4]; 64.1 U/g protein in [5]; 4.5 mg/dL in series [6]. Further, the figures for the Activity entry in series [8], in [9] and in series [10] were “Non-Toxic”, 73.2 U/g protein and “Non-Toxic”, respectively. Besides, the “inhibition (INH)” value in [14] is “Active”. Besides, in series [2], the Activity (mmolequiv/mmol) came out at 0.87. The 50% inhibitory concentration (IC50) in [7] was 128 µM; in series [11] it was 56.8 µM.

Turning to `Oc1ccc(/C=C/c2cc(O)cc(O)c2)cc1` [RESVERATROL], the Activity (mmolequiv/mmol) in series [2] came to 0.65. Further, the 50% inhibitory concentration (IC50) in series [7] is 95.1 µM.

Take `O=C(/C=C/c1cccc(O)c1)c1ccc(O)cc1O`: the Activity (mmolequiv/mmol) in series [2] worked out at 0.45. The inhibition in series [12] came to 38.6%. The 50% inhibitory concentration (IC50) in [11] stood at 108 µM.

In the case of `O=C(/C=C/c1ccc(O)cc1)c1ccccc1O`, the Activity (mmolequiv/mmol) in series [2] stood at 0.24. Moreover, the inhibition in [12] came out at 23.1%. Also, in [11], the half-inhibitory concentration (IC50) was 79.4 µM.

In the case of `Oc1ncnc2[nH]ncc12` [ALLOPURINOL], the Activity in series [1] was determined as 4.14 mg/dL; in series [9], 50.9 U/g protein. In addition, the Activity (mmolequiv/mmol) in series [2] is under 0.1. The inhibition in series [12] was found to be 20.5%.

For the molecule `O=C(/C=C/c1cccc(O)c1)c1cccc(O)c1`, the Activity (mmolequiv/mmol) in series [2] was found to be 0.18. Also, the inhibition in series [12] is 24.3%. In series [11], the IC50 was determined as 88.3 µM.

In the case of `O=C(/C=C/c1ccc(O)cc1)c1cccc(O)c1`, the Activity (mmolequiv/mmol) in series [2] amounted to 0.16. The inhibition in series [12] was 19.7%. For the same molecule, in series [11], half-maximal inhibition (IC50) required 133 µM.

In the case of `O=C(/C=C/c1ccccc1)c1ccc(O)cc1O` [2',4'-DIHYDROXYCHALCONE], in series [2], the Activity (mmolequiv/mmol) came out at 0.38. The IC50 in [7] was 197 µM; in [11] it was 107 µM.

Turning to `O=C(/C=C/c1ccc(O)cc1)c1ccccc1` [4-HYDROXYCHALCONE], in [2], the Activity (mmolequiv/mmol) is under 0.1. The inhibition in series [12] was 25.7%. Also, the IC50 in [11] turned out to be 159 µM.

`O=C(/C=C/c1ccccc1)c1ccc(O)cc1` [4'-HYDROXYCHALCONE]: in [2], the Activity (mmolequiv/mmol) was under 0.1. For the same molecule, in series [12], the inhibition is 12.5%. Besides, the “inhibition (INH)” value in series [13] was “Not Active”.

For the molecule `O=C(/C=C/c1cccc(O)c1)c1ccccc1` [3-HYDROXY CHALCONE], the Activity (mmolequiv/mmol) in series [2] was under 0.1. In series [12], the inhibition worked out at 11.3%. The same molecule yielded an IC50 in [11] of 228 µM.

As to `O=C(/C=C/c1ccccc1O)c1ccccc1`, the Activity (mmolequiv/mmol) in [2] was under 0.1. Also, the inhibition in series [12] was determined as 10.8%. Besides, half-maximal inhibition in series [11] (IC50) was put at 145 µM.

Regarding `O=C(/C=C/c1ccccc1)c1cccc(O)c1`, the Activity (mmolequiv/mmol) in series [2] is under 0.1. The inhibition in series [12] stood at 11.7%. The IC50 in series [11] was 165 µM.

In the case of `O=C(/C=C/c1ccccc1)c1ccccc1O` [2'-HYDROXYCHALCONE], the Activity (mmolequiv/mmol) in series [2] is under 0.1. In addition, the inhibition in series [12] stood at 13.5%. Moreover, in [11], the concentration for half-maximal inhibition (IC50) is 71.3 µM.

For the molecule `O=C(/C=C/c1ccccc1)c1ccccc1` [CHALCONE], the Activity (mmolequiv/mmol) in [2] was under 0.1. Also, in series [12], the inhibition is 18.4%. The “inhibition (INH)” value in series [13] is given as “Not Active”.

For the molecule `O=C(/C=C/c1ccccc1O)c1ccccc1O`, the Activity (mmolequiv/mmol) in series [2] was found to be 0.17. Also, in series [12], the inhibition amounted to 28%. Further, in [11], the IC50 was determined as 87.4 µM.

For `O=C(/C=C/c1cccc(O)c1)c1ccccc1O`, the Activity (mmolequiv/mmol) in [2] was found to be 0.93. Moreover, the results for the concentration for half-maximal inhibition (IC50) in series [7] and in [11] were 108 µM and 91.8 µM, respectively.

The values are drawn from ChEMBL document CHEMBL4043097, “Synthesis and evaluation of hydroxychalcones as multifunctional non-purine xanthine oxidase inhibitors for the treatment of hyperuricemia” (Bioorg Med Chem Lett, 2017).
